According to ChEMBL document CHEMBL1949638, “4'-bromo-5,6,7-trimethoxyflavone represses lipopolysaccharide-induced iNOS and COX-2 expressions by suppressing the NF-κB signaling pathway in RAW 264.7 macrophages” (Bioorg Med Chem Lett, 2012):
Activity calls are given as the source filed them. The rule behind the calls is not given here.

Tests used:
RAW264.7 [1] = test: Cytotoxicity against mouse RAW264.7 cells; type: cell-based
RAW264.7 [2] = test: Cytotoxicity against mouse RAW264.7 cells assessed as effect on cell viability up to 50 uM after 24 hrs; type: cell-based; settings: raw264.7, 24 h
Method in brief: (§1)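 RAW 264.7 viability checked after 24 h exposure to compounds up to 50 µM, with and without LPS.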

RAW264.7 [3] = test: Antiinflammatory activity against mouse RAW264.7 cells assessed as inhibition of LPS-induced PGE2 production at 25 uM by EIA; type: functional
RAW264.7 [4] = test: Antiinflammatory activity against mouse RAW264.7 cells assessed as inhibition of LPS-induced NO production at 25 uM preincubated for 1 hr before LPS challenge measured after 24 hrs by Griess method; type: functional
Method in brief: (§2)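 Pretreatment with test agent for 1 h, then LPS 1 μg/ml for 24 h; nitrite in culture medium measured by Griess assay. IC50 derived; means ± SDs of three independent experiments. L-NIL 10 μM served as reference NO inhibitor.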

RAW264.7 [5] = test: Cytotoxicity against mouse LPS-stimulated RAW264.7 cells assessed as effect on cell viability up to 50 uM after 24 hrs; type: cell-based; settings: raw264.7, 24 h; method in brief: as §1
RAW264.7 [6] = test: Inhibition of NF-kappaB in mouse RAW264.7 cells assessed as suppression of LPS-induced COX2 mRNA level at 6.25 to 25 uM after 4 hrs by quantitative RT-PCR analysis; type: cell-based
Method in brief: (§3)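 Total RNA taken from cells exposed to LPS 1 μg/ml with or without 6.25, 12.5 or 25 μM compound for 4 h. Steady-state iNOS and COX-2 mRNA measured by qRT-PCR and expressed as a ratio to β-actin. Means ± SDs, n=3 independent experiments. ANOVA with Dunnett's test.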

[7] = tested on: Peritoneal macrophage cell; test: Antiinflammatory activity against thioglycolate-stimulated C57BL/6 mouse peritoneal macrophages assessed as inhibition of LPS-induced PGE2 production by EIA; type: functional, cell-based
RAW264.7 [8] = test: Inhibition of NF-kappaB in mouse RAW264.7 cells assessed as reduction of LPS-induced IL6 mRNA expression at 6.25 to 25 uM after 4 hrs by quantitative RT-PCR analysis; type: cell-based
Method in brief: (§4)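 RNA prepared after 4 h of LPS 1 μg/ml stimulation with or without 6.25–25 μM compound. TNF-α, IL-6 and IL-1β transcripts quantified by qRT-PCR and normalised to β-actin. Three independent experiments.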

[9] = tested on: Peritoneal macrophage cell; test: Antiinflammatory activity against thioglycolate-stimulated C57BL/6 mouse peritoneal macrophages assessed as inhibition of LPS-induced NO production preincubated for 1 hr before LPS challenge measured after 24 hrs by Griess method; type: functional, cell-based
Method in brief: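 Peritoneal macrophages harvested from thioglycolate-injected C57BL/6 mice. Test agent 6.25, 12.5 or 25 μM added 1 h before LPS 1 μg/ml, with 24 h incubation. NO in the medium measured by Griess assay. Three independent experiments, means ± SDs.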

RAW264.7 [10] = test: Inhibition of NF-kappaB in mouse RAW264.7 cells co-transfected with piNOS-luc reporter with pRL-TK-luc assessed as inhibition of LPS-induced iNOS expression pretreated for 1 hr before LPS challenge by luciferase assay; type: cell-based
Method in brief: (§5)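 Cells transiently co-transfected with the piNOS-luc or pCOX-2-luc reporter plus pRL-TK-luc, then pretreated 1 h with 6.25, 12.5 or 25 μM before LPS. Luciferase activity read on a luminometer. Means ± SDs of three independent experiments.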

RAW264.7 [11] = test: Inhibition of NF-kappaB in mouse RAW264.7 cells assessed as reduction of LPS-induced IL1beta release at 6.25 to 25 uM pretreated for 1 hr before LPS challenge and measured after 24 hrs post LPS challenge by EIA; type: cell-based
Method in brief: (§6)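 Compound at 6.25, 12.5 or 25 μM given 1 h ahead of LPS 1 μg/ml, then 24 h incubation. TNF-α, IL-6 and IL-1β in culture medium quantified by EIA kits. Means ± SDs of three independent experiments.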

RAW264.7 [12] = test: Inhibition of NF-kappaB activation in mouse LPS-stimulated RAW264.7 cells co-transfected with pNF-KappaB-luc reporter and pRL-TK-luc pretreated for 1 hr before LPS challenge measured after 1 hr post challenge by luciferase assay; type: cell-based
Method in brief: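 Cells co-transfected with pNF-κB-luc and pRL-TK-luc, pretreated 1 h with 6.25, 12.5 or 25 μM, then given LPS 1 μg/ml for another 1 h. Luciferase activity measured by luminometer. Three independent experiments.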

RAW264.7 [13] = test: Inhibition of NF-kappaB in mouse RAW264.7 cells assessed as inhibition of LPS-induced expression of COX2 preincubated 1 hr before LPS challenge measured after 24 hrs by Western blot analysis; type: cell-based
Method in brief: (§7)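 1 h pretreatment at 6.25, 12.5 or 25 μM, then LPS 1 μg/ml for 24 h. Controls had neither LPS nor compound. 30 μg total protein run on SDS–PAGE, blotted to nitrocellulose, probed with iNOS- and COX-2-specific antibodies. Blots representative of three experiments.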

RAW264.7 [14] = test: Inhibition of NF-kappaB in mouse RAW264.7 cells assessed as reduction of LPS-induced TNFalpha release at 6.25 to 25 uM pretreated for 1 hr before LPS challenge and measured after 24 hrs post LPS challenge by EIA; type: cell-based; method in brief: as §6
RAW264.7 [15] = test: Antiinflammatory activity against mouse RAW264.7 cells assessed as inhibition of LPS-induced NO production preincubated for 1 hr before LPS challenge measured after 24 hrs by Griess method; type: functional, cell-based; method in brief: as §2
[16] = molecular target: Transcription factor p65 (Mus musculus) (UniProt Q04207); test: Inhibition of NF-kappaB p65 subunit nuclear translocation in LPS-induced mouse RAW264.7 cells pretreated for 1 hr before LPS challenge measured after 15 min or 1 hr post challenge by Western blot analysis
Sequence of Transcription factor p65 (Mus musculus) (Q04207 whole entry): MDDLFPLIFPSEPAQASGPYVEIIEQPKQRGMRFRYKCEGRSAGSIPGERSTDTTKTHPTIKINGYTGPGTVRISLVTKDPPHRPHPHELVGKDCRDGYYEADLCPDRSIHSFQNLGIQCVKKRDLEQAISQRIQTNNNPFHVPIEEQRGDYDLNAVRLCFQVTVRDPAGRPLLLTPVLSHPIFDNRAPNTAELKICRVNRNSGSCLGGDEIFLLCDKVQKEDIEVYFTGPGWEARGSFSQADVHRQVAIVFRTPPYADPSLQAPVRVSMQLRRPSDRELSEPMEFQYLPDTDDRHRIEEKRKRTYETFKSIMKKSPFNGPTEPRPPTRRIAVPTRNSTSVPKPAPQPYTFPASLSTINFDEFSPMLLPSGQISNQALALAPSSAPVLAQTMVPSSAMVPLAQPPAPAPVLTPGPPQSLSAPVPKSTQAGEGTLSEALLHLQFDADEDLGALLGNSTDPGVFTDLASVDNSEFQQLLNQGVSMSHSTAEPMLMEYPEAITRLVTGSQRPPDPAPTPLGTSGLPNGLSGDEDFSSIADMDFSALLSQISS

RAW264.7 [17] = test: Inhibition of NF-kappaB in mouse RAW264.7 cells assessed as reduction of LPS-induced IL1beta mRNA expression at 6.25 to 25 uM after 4 hrs by quantitative RT-PCR analysis; type: cell-based; method in brief: as §4
RAW264.7 [18] = test: Inhibition of NF-kappaB in mouse RAW264.7 cells co-transfected with pCOX-2-luc reporter with pRL-TK-luc assessed as inhibition of LPS-induced COX2 expression pretreated for 1 hr before LPS challenge by luciferase assay; type: cell-based; method in brief: as §5
RAW264.7 [19] = test: Inhibition of NF-kappaB activation in LPS-stimulated mouse RAW264.7 cells assessed as blockage of IkappaBalpha phosphorylation pretreated at 6.25 to 25 uM for 1 hr before LPS challenge measured after 15 to 60 mins post challenge by Western blotting; type: cell-based
Method in brief: (§8)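 Pretreatment 1 h at 6.25, 12.5 or 25 μM, then LPS 1 μg/ml for 15 min or 1 h. Cytosolic extracts immunoblotted for phospho-IκBα and IκBα, with β-actin as loading control. Blots representative of three experiments.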

RAW264.7 [20] = test: Inhibition of NF-kappaB in mouse RAW264.7 cells assessed as suppression of LPS-induced iNOS mRNA level at 6.25 to 25 uM after 4 hrs by quantitative RT-PCR analysis; type: cell-based; method in brief: as §3
RAW264.7 [21] = test: Inhibition of NF-kappaB in mouse RAW264.7 cells assessed as reduction of LPS-induced IL6 release at 6.25 to 25 uM pretreated for 1 hr before LPS challenge and measured after 24 hrs post LPS challenge by EIA; type: cell-based; method in brief: as §6
RAW264.7 [22] = test: Inhibition of NF-kappaB activation in LPS-stimulated mouse RAW264.7 cells assessed as blockage of IkappaBalpha degradation pretreated at 6.25 to 25 uM for 1 hr before LPS challenge measured after 15 to 60 mins post challenge by Western blotting; type: cell-based; method in brief: as §8
RAW264.7 [23] = test: Inhibition of NF-kappaB in mouse RAW264.7 cells assessed as inhibition of LPS-induced iNOS expression preincubated 1 hr before LPS challenge measured after 24 hrs by Western blot analysis; type: cell-based; method in brief: as §7
RAW264.7 [24] = test: Inhibition of NF-kappaB in mouse RAW264.7 cells assessed as reduction of LPS-induced TNFalpha mRNA expression at 6.25 to 25 uM after 4 hrs by quantitative RT-PCR analysis; type: cell-based; method in brief: as §4
RAW264.7 [25] = test: Antiinflammatory activity against mouse RAW264.7 cells assessed as inhibition of LPS-induced PGE2 production by EIA; type: functional, cell-based
RAW264.7 [26] = test: Antiinflammatory activity against mouse RAW264.7 cells assessed as inhibition of LPS-induced NO production at <16.73 uM preincubated for 1 hr before LPS challenge measured after 24 hrs by Griess method; type: functional, cell-based

COc1cc2oc(-c3ccc(N)cc3)cc(=O)c2c(OC)c1OC
IC50 (RAW264.7 [1]): > 100 µM | Activity (RAW264.7 [2]): Non-toxic | inhibition at 25 µM (RAW264.7 [3]): 69.5% | inhibition at 25 µM (RAW264.7 [4]): 23.1% | Activity (RAW264.7 [5]): Non-toxic

COc1cc2oc(-c3ccc(Br)cc3)cc(=O)c2c(OC)c1OC
inhibition (RAW264.7 [6]): Active | inhibition [7]: Dose-dependent effect | inhibition (RAW264.7 [8]): Active | inhibition [9]: Dose-dependent effect | inhibition (RAW264.7 [10]): Dose-dependent effect | IC50 (RAW264.7 [1]): 69.9 µM | Activity (RAW264.7 [2]): Non-toxic | inhibition (RAW264.7 [11]): Active | inhibition at 25 µM (RAW264.7 [3]): 89.6% | inhibition (RAW264.7 [12]): Dose-dependent effect | inhibition (RAW264.7 [13]): Dose-dependent effect | inhibition (RAW264.7 [14]): Active | IC50 (RAW264.7 [15]): 14.2 µM | inhibition (RAW264.7 [15]): Dose-dependent effect | inhibition [16]: Dose-dependent effect | inhibition at 25 µM (RAW264.7 [4]): 89.6% | inhibition (RAW264.7 [17]): Active | inhibition (RAW264.7 [18]): Dose-dependent effect | inhibition (RAW264.7 [19]): Active | inhibition (RAW264.7 [20]): Active | inhibition (RAW264.7 [21]): Active | inhibition (RAW264.7 [22]): Active | Activity (RAW264.7 [5]): Non-toxic | inhibition (RAW264.7 [23]): Dose-dependent effect | inhibition (RAW264.7 [24]): Active | IC50 (RAW264.7 [25]): 11 µM | inhibition (RAW264.7 [25]): Dose-dependent effect

COc1cc2oc(-c3ccccc3)cc(=O)c2c(OC)c1OC [BAICALEIN TRIMETHYL ETHER]
IC50 (RAW264.7 [1]): > 100 µM | Activity (RAW264.7 [2]): Non-toxic | inhibition at 25 µM (RAW264.7 [3]): 42.2% | inhibition at 25 µM (RAW264.7 [4]): 12.1% | Activity (RAW264.7 [5]): Non-toxic

O=c1cc(-c2ccc(Br)cc2)oc2cc(O)c(O)c(O)c12
IC50 (RAW264.7 [1]): 57.1 µM | Activity (RAW264.7 [2]): Non-toxic | inhibition at 25 µM (RAW264.7 [3]): 29.9% | inhibition at 25 µM (RAW264.7 [4]): 27% | Activity (RAW264.7 [5]): Non-toxic

O=c1cc(-c2ccccc2)oc2cc(O)c(O)c(O)c12 [BAICALEIN]
IC50 (RAW264.7 [1]): > 100 µM | inhibition at 25 µM (RAW264.7 [3]): 60.9% | inhibition at 25 µM (RAW264.7 [4]): 11.1%

COc1cc2oc(-c3ccc([N+](=O)[O-])cc3)cc(=O)c2c(OC)c1OC
IC50 (RAW264.7 [1]): > 100 µM | Activity (RAW264.7 [2]): Non-toxic | inhibition at 25 µM (RAW264.7 [3]): 84.4% | inhibition at 25 µM (RAW264.7 [4]): 17.4% | Activity (RAW264.7 [5]): Non-toxic

Nc1ccc(-c2cc(=O)c3c(O)c(O)c(O)cc3o2)cc1
IC50 (RAW264.7 [1]): 94.1 µM | Activity (RAW264.7 [2]): Non-toxic | inhibition at 25 µM (RAW264.7 [3]): 83.1% | inhibition at 25 µM (RAW264.7 [4]): 6.98% | Activity (RAW264.7 [5]): Non-toxic

O=c1cc(-c2ccc([N+](=O)[O-])cc2)oc2cc(O)c(O)c(O)c12
IC50 (RAW264.7 [1]): > 100 µM | Activity (RAW264.7 [2]): Non-toxic | inhibition at 25 µM (RAW264.7 [3]): 29.9% | inhibition at 25 µM (RAW264.7 [4]): 7.65% | Activity (RAW264.7 [5]): Non-toxic

COc1c(O)cc2oc(-c3ccccc3)cc(=O)c2c1O [OROXYLIN A]
Activity (RAW264.7 [26]): inactive | IC50 (RAW264.7 [1]): 16.7 µM | inhibition at 25 µM (RAW264.7 [4]): 12.4%
